Source: PubChem BioAssay
Shown are actives, neighbours in structure and some others; about 2.2% of the full set was active somewhere.
ERp5 block – inhibitors of human ERp5. inhibition, % at 9.99 µM. Q15084. ERp5 insulin aggregation, absorbance 650 nm, 90 min. AID 651711. actives 0.05% (n = 350,000);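 active means mean replicate inhibition above about 25%, with every replicate also reaching it, limit read from the data, passing the limit was not always enough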
Target sequence (Q15084 whole entry, looked up): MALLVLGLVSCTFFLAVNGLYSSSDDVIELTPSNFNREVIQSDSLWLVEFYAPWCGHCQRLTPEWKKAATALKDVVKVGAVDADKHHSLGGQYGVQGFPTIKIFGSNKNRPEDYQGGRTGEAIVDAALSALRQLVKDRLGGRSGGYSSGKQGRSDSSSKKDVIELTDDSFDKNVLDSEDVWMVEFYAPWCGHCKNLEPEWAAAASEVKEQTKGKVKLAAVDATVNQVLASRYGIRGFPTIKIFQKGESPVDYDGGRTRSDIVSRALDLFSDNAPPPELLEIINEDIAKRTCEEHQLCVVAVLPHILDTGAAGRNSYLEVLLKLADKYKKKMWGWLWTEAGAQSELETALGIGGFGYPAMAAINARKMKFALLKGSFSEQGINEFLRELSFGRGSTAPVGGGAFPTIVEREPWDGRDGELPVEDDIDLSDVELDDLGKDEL
PDI inh – PDI (human) enzyme inhibition; PDI insulin aggregation turbidity, A650, 90 min; inhibition, % at 10 µM; actives 0.052% (n = 350,000); AID 588391;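 active means mean inhibition across replicates of 30% or more, whatever share of single replicates reach that level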
HIV Env fusion – blocks HIV Env-driven cell-cell fusion | HeLa-JRFL Env/CEM21 cell fusion, luciferase | inhibition, % at 12.3 µM | actives 1.1% (n = 360,000);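 active means mean replicate inhibition score of at least 50 and every replicate individually at or above 50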
FN deposit inh – fibronectin deposition inhibition | AH1F fibroblasts, Alexa488-fibronectin deposition fluorescence, overnight | inhibition, % at 12.6 µM | actives 0.086% (n = 350,000) | AID 743247;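 active means mean inhibition across replicates of 30% or more, regardless of how many single replicates reach that level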
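Test system: AH1F fibroblast monolayer depositing Alexa488-labelled fibronectin into matrix. Input: 10000 cells per well. Technique: fluorescence, ex 485 nm, em 525 nm. Buffer or medium: DMEM plus 2% serum, read in PBS. Timing: 1 h cell adhesion before compound, then overnight fibronectin incubation. Compound: single dose, pinned. Read-out basis: inhibition from reduced deposited-fibronectin fluorescence.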
rRNA inh HTS – inhibitors of bacterial rRNA selective over humanized ribosomes; E. coli WT GFP vs humanized-ribosome RFP mutants, fluorescence, 24 h; hits give low values; DMSO median 0, no signal -100; GFP signal change (wild-type ribosome), % (test concentration not listed); actives 1.6% (n = 350,000); AID 720706;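 active means significant combined selectivity score with lowered wild-type GFP, culture density cut under 30%, mutant RFP and density less affected; inactive means any of these conditions unmet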
PvdQ acylase – P. aeruginosa PvdQ acylase inhibition; purified PvdQ acylase, fluorescence plate reader; inhibition, % at 10 µM; AID 488965; actives 0.063% (n = 340,000); in the data active means inhibition above about 30%, passing the limit was not always enough
Each line names hits and unclear results; the compound was inactive in the other large screens; [ ] = dose if it differs, or a comment.

Cc1ccc(C#N)c(SCc2cccc(Br)c2)n1	none (no result: ERp5 block, rRNA inh HTS)
C[C@H](CO)N1C[C@H](C)[C@@H](CN(C)Cc2ccncc2)OCCCC[C@H](C)Oc2ccc(NC(=O)Nc3ccc(F)cc3)cc2C1=O	none (no result: ERp5 block, PDI inh, PvdQ acylase)
Cc1ccc(OCCOCCn2cnc3ccccc3c2=O)c([N+](=O)[O-])c1	none
Clc1ccc(OCCN2CCN(c3ncnc4sccc34)CC2)cc1	HIV Env fusion 99 (no result: ERp5 block, rRNA inh HTS)
Cc1cccc(N(C)c2cc(-c3ccc(F)cc3)nc3ccnn23)c1	HIV Env fusion 62.8 (no result: rRNA inh HTS, PvdQ acylase)
Cc1ccc(Cn2ccsc2=NC(=O)COC(=O)c2ccc(O)cc2O)cc1	rRNA inh HTS -26
NC(=O)C1CCN(C(=O)CN(C2CCCCC2)S(=O)(=O)c2ccc(F)cc2)CC1	rRNA inh HTS -26
C[C@H](CO)N1C[C@H](C)[C@@H](CN(C)CC2CC2)Oc2cc(-c3cccc(C#N)c3)ccc2S1(=O)=O	none (no result: PDI inh, HIV Env fusion, FN deposit inh, PvdQ acylase)
CCCC#Cc1ccc2c(c1)O[C@H](CN(C)S(=O)(=O)c1cccc(OC)c1)[C@H](C)CN([C@@H](C)CO)S2(=O)=O	none (no result: ERp5 block, PDI inh, PvdQ acylase)
COc1cccc(S(=O)(=O)N(C)C[C@@H]2Oc3cc(C#CCC(C)C)ccc3S(=O)(=O)N([C@H](C)CO)C[C@H]2C)c1	HIV Env fusion 71.0[16.7 µM] (no result: PDI inh, PvdQ acylase)
COc1ccc(C2=Nn3c(nnc3-c3ccccc3Cl)SC2)cc1OC1CCOC1 (stereo unspecified)	ERp5 block inconclusive
Cc1ccc(S(=O)(=O)N(C)C[C@@H]2OCCCC[C@H](C)Oc3ccc(NC(=O)NC(C)C)cc3C(=O)N([C@@H](C)CO)C[C@@H]2C)cc1	none (no result: PDI inh, PvdQ acylase)
CC(=O)C1=C(C)NC2=C(C(=O)c3ccccc32)C1c1ccccc1 (stereo unspecified)	HIV Env fusion 63.5
C=CCOC(=O)C1=C(C)NC(SCC(=O)Nc2ccc(C)c(Cl)c2)=C(C#N)C1c1ccco1 (stereo unspecified)	HIV Env fusion 55 (no result: ERp5 block, rRNA inh HTS)
CCCCN(C)C(=O)C(Cc1ccccc1)NS(=O)(=O)c1ccc2c(c1)CCC(=O)N2 (stereo unspecified)	HIV Env fusion 67
O=C(N/N=C/c1ccc(Br)cc1)c1ccccc1-n1cccc1	rRNA inh HTS -41 (no result: HIV Env fusion, FN deposit inh)
O=C(NCC[C@H]1CC[C@H](NS(=O)(=O)c2cccc(F)c2)[C@H](CO)O1)c1cnccn1	none (no result: PDI inh, PvdQ acylase)
CCCNC(=O)C[C@@H]1C[C@@H]2c3cc(NC(=O)CN(C)C)ccc3O[C@@H]2[C@H](CO)O1	HIV Env fusion 91[16.7 µM] (no result: ERp5 block, PDI inh, PvdQ acylase)
N#C/C(=N\Nc1ccc(Br)cc1)C(=N)N1CCOCC1	rRNA inh HTS -26
C=CCn1c(SC(C)C(=O)NCc2ccc3c(c2)OCO3)nc2scc(-c3ccccc3)c2c1=O (stereo unspecified)	HIV Env fusion 119 (no result: ERp5 block, rRNA inh HTS)
CC(C)NC(=O)Nc1ccc2c(c1)C(=O)N([C@@H](C)CO)C[C@H](C)[C@@H](CN(C)C(=O)Nc1ccc3c(c1)OCO3)OCCCC[C@H](C)O2	none (no result: PDI inh, PvdQ acylase)
CCCC(=O)N1CC2(CN(C(C)=O)C2)c2c(n(C)c3cc(OC)ccc23)[C@@H]1CO	none (no result: ERp5 block, PDI inh, HIV Env fusion, FN deposit inh, PvdQ acylase)
COc1ccccc1CCNC(=O)CCSc1nc(-c2ccco2)cc(C(F)(F)F)n1	none (no result: ERp5 block, HIV Env fusion, FN deposit inh, rRNA inh HTS)
CCOc1ccc(NC(=O)NCc2ccccn2)cc1	HIV Env fusion 58
CC(C)NC(=O)Nc1ccc2c(c1)CC(=O)N([C@H](C)CO)C[C@H](C)[C@@H](CN(C)Cc1ccc3c(c1)OCO3)O2	none (no result: PDI inh, FN deposit inh, PvdQ acylase)
O=C(O)c1ccc(Oc2ccc([N+](=O)[O-])cc2)c([N+](=O)[O-])c1	rRNA inh HTS -9.6
COC(=O)c1cc(OC)c(OC)cc1NC(=O)C(C)Sc1ccc(C)cc1 (stereo unspecified)	rRNA inh HTS -26.1 (no result: HIV Env fusion, FN deposit inh)
COc1ccc(S(=O)(=O)Nc2cccc3c2O[C@H](CN(C)C(=O)NC2CCCCC2)[C@H](C)CN([C@@H](C)CO)C3=O)cc1	none (no result: PDI inh, HIV Env fusion, PvdQ acylase)
Cc1ccc(S(=O)(=O)N2C[C@H]3[C@@H](c4ccccc42)[C@H](CO)N3Cc2cccnc2)cc1	none (no result: PDI inh, HIV Env fusion, PvdQ acylase)
CC(C)(C)/C(COc1ccccc1[N+](=O)[O-])=N/O	rRNA inh HTS -17
C=CCNc1nc2c(c(=O)n(C)c(=O)n2C)n1CCCCCC	HIV Env fusion 92.1 (no result: ERp5 block, FN deposit inh, rRNA inh HTS)
COc1ccc(S(=O)(=O)N2CCC3(CC2)CN(Cc2ccncc2)[C@H](CO)c2[nH]c4cc(OC)ccc4c23)cc1	none (no result: PDI inh, HIV Env fusion, FN deposit inh, PvdQ acylase)
O=C1NC(=O)/C(=C/c2ccc(OS(=O)(=O)c3ccc(F)cc3F)cc2)N1	rRNA inh HTS -26.4
COc1ccc(S(=O)(=O)Nc2ccc3c(c2)C(=O)N([C@@H](C)CO)C[C@H](C)[C@H](CN(C)S(C)(=O)=O)O3)cc1	none (no result: PDI inh, FN deposit inh, PvdQ acylase)
Cc1cnc(C)c(N2CCN(Cc3nc(-c4cccc(F)c4F)oc3C)CC2)n1	none
O=C1C2C3c4ccccc4C(c4ccccc43)C2C(=O)N1Cc1ccco1 (stereo unspecified)	none (no result: ERp5 block, HIV Env fusion, FN deposit inh, rRNA inh HTS)
Cc1noc(C)c1NC(=O)Nc1ccc2c(c1)C(=O)N([C@H](C)CO)C[C@H](C)[C@@H](CN(C)Cc1ccccc1)O2	none (no result: PDI inh, FN deposit inh, PvdQ acylase)
C=C[C@@H]1c2ccccc2N(S(=O)(=O)c2ccc(C)cc2)[C@H](c2ccccc2C(F)(F)F)C1(C#N)C#N	HIV Env fusion inconclusive
S=C(Nc1ccccc1)N1CCc2ccccc21	none
COc1cccc(S(=O)(=O)N(C)C[C@@H]2Oc3cc(C#CCC(C)C)ccc3S(=O)(=O)N([C@@H](C)CO)C[C@@H]2C)c1	HIV Env fusion 85.2[16.7 µM] (no result: PDI inh, PvdQ acylase)
Cc1ccc(S(=O)(=O)N(C)C[C@@H]2Oc3ccc(NS(=O)(=O)c4c(C)noc4C)cc3CC(=O)N([C@H](C)CO)C[C@@H]2C)cc1	HIV Env fusion 62[16.7 µM] (no result: PDI inh, FN deposit inh, PvdQ acylase)
C[C@H](CO)N1C[C@H](C)[C@H](CN(C)Cc2ccc3c(c2)OCO3)Oc2ncc(-c3cc4ccccc4o3)cc2C1=O	none (no result: ERp5 block, PDI inh, HIV Env fusion, FN deposit inh, PvdQ acylase)
NC(Cc1ccccc1)c1csc(NC(=O)Nc2ccccc2Oc2ccccc2)n1 (stereo unspecified)	HIV Env fusion 60 (no result: PvdQ acylase)
c1ccc(C(c2ccccc2)c2noc(CN3CCC(c4ccncc4)CC3)n2)cc1	rRNA inh HTS -43
CN(CCOc1ccccc1)CCOc1ccccc1	none
Cc1cc(N2CCN(Cc3ccccc3)CC2)n2nc(C)c(-c3ccccc3)c2n1	HIV Env fusion 63 (no result: ERp5 block, rRNA inh HTS)
N#Cc1c(Cl)cccc1Oc1ccc(S(=O)(=O)Nc2ccccc2)cc1	rRNA inh HTS -28
O=[N+]([O-])c1cccc(NC(=S)N2CCc3ccccc3C2)c1	rRNA inh HTS -31
C[C@H](CO)N1C[C@H](C)[C@@H](CN(C)C)Oc2cc(C#Cc3ccncc3)ccc2S1(=O)=O	none (no result: PDI inh, PvdQ acylase)
C[C@@H]1CN([C@H](C)CO)C(=O)CCCn2nncc2CO[C@@H]1CN(C)Cc1ccc2c(c1)OCCO2	none (no result: ERp5 block, PDI inh, HIV Env fusion, PvdQ acylase)
COc1ccc([C@@H]2[C@@H]3C(=O)N(C(C)(C)C)C(=O)[C@@H]3[C@]3(CC(C)C)C(=O)N(c4ccccc4)C(=O)N23)cc1	HIV Env fusion 80.8
Cc1ccc(S(=O)(=O)Nc2ccc3c(c2)CC(=O)N([C@H](C)CO)C[C@H](C)[C@H](CN(C)S(=O)(=O)c2cccs2)O3)cc1	HIV Env fusion inconclusive (no result: PDI inh, FN deposit inh, PvdQ acylase)
O=C(C[C@@H]1C[C@H]2c3cc(NC(=O)C4CCC4)ccc3O[C@H]2[C@@H](CO)O1)NCC(F)(F)F	ERp5 block 77 (no result: PDI inh, PvdQ acylase)
CCCCc1c(O)nc(SCC(=O)c2ccccc2)n(-c2ccccc2)c1=O	rRNA inh HTS -18.4
C=CCOc1ccc(/C=C/C(=O)OCC(=O)NC2CCCCCCC2)cc1	HIV Env fusion 60
Cc1ccc2ccccc2c1COC(=O)c1nonc1N	rRNA inh HTS -23.0 (no result: HIV Env fusion, FN deposit inh)
O=C(O)c1cc(O)c2c(c1)[C@H]([C@H]1c3cc(C(=O)O)cc(O)c3C(=O)c3c(O[C@@H]4O[C@H](CO)[C@@H](O)[C@H](O)[C@H]4O)cccc31)c1cccc(OC3O[C@H](CO)[C@@H](O)[C@H](O)[C@H]3O)c1C2=O (stereo partly specified)	PDI inh 47
